This is an account of results in ChEMBL document CHEMBL1129071, “Probes for narcotic receptor-mediated phenomena. 21. Novel derivatives of 3-(1,2,3,4,5,11-hexahydro-3-methyl-2,6-methano-6H-azocino[4,5-b]indol- 6-yl)-phenols with improved delta opioid receptor selectivity” (J Med Chem, 1996).

Assay [1] concerns the target Delta-type opioid receptor (Mus musculus, UniProt P32300). Briefly: Agonistic activity towards Opioid receptor delta 1 as inhibitory activity towards electrically stimulated mouse vas deferens. It is filed as functional, tissue-based. In outline:
(§1)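 Electrically stimulated smooth muscle bioassay. Guinea pig ileum longitudinal muscle-myenteric plexus strips come from male Hartley guinea pigs (250–500 g); vas deferens from male ICR mice (25–40 g). Tissues sit in 37 °C oxygenated Krebs bicarbonate (Mg-free for MVD) at 1 g tension (0.5 g MVD). Stimulation is 0.1 Hz, 0.4 ms pulses (2 ms MVD), supramaximal voltage.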

The target of assay [2] is Delta-type opioid receptor (Rattus norvegicus, UniProt P33533). As to the kind of experiment: Inhibition of [3H]- DADLE binding to Rat brain Opioid receptor delta 1.
Assay [3] concerns the target T1, Mu-type opioid receptor (Rattus norvegicus, UniProt P33535). Briefly: Inhibition of [3H]- DAMGO binding to Rat brain Opioid receptor mu 1. In outline:
(§2)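 Rat brain membranes labeled with [3H]DAMGO (1–3 nM), incubated 4 h at 25 °C in 50 mM Tris-HCl pH 7.4 with protease inhibitor cocktail. Nonspecific binding defined by 20 µM levallorphan. Displacement uses 8–10 test concentrations, run twice, diluted in 10 mM Tris pH 7.4 with 1 mg/mL BSA from 1 mM stocks containing 10% DMSO. IC50 and slope factor from curve fitting.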

The target of assay [4] is Kappa-type opioid receptor (Cavia porcellus, UniProt P41144). Briefly: Inhibition of [3H]- U69,593 binding to Guinea pig Opioid receptor kappa 1.
Assay [5] addresses Mu-type opioid receptor (Cavia porcellus, UniProt P97266). Briefly: Agonistic activity for Opioid receptor mu 1 as inhibitory activity towards electrically stimulated guinea pig ileum. In kind it is functional, tissue-based. The procedure, abridged:
as §1

Assay [6] can be described thus: Relative affinity for […] opioid receptors.
The target in assay [7] is Delta-type opioid receptor (Mus musculus) (UniProt P32300). Briefly: Agonistic activity towards Opioid receptor delta 1 was determined by evaluating the inhibitory activity towards electrically stimulated mouse vas deferens. The note with it: concentration not given here. It is filed as functional, tissue-based. In outline:
as §1

Assay [8] deals with Mu-type opioid receptor (Cavia porcellus) (UniProt P97266). As to the kind of experiment: Agonistic activity (30 uM) towards mu opioid receptor was determined by evaluating the inhibitory activity towards electrically stimulated guinea pig ileum. It is filed as functional, tissue-based. The procedure, abridged:
as §1

Assay [9] can be described thus: Relative affinity for mouse vas deferens (delta receptor) and guinea pig ileum (mu receptor). In kind it is tissue-based. The procedure, abridged: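 GPI/MVD IC50 ratio from the electrically stimulated guinea pig ileum and mouse vas deferens bioassays. Both tissues are stimulated at 0.1 Hz and supramaximal voltage, with cumulative agonist dosing.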
The target of assay [10] is T1, Mu-type opioid receptor. Briefly: Compound was evaluated for Inhibition of Radio Ligand binding of [3H]- DAMGO at Rat brain Opioid receptor mu 1 binding site. In outline:
as §2

Structures are written as SMILES. pIC50: −log10 of the molar value.

Delta-type opioid receptor (Rattus norvegicus, UniProt P33533), sequence (P33533 whole entry): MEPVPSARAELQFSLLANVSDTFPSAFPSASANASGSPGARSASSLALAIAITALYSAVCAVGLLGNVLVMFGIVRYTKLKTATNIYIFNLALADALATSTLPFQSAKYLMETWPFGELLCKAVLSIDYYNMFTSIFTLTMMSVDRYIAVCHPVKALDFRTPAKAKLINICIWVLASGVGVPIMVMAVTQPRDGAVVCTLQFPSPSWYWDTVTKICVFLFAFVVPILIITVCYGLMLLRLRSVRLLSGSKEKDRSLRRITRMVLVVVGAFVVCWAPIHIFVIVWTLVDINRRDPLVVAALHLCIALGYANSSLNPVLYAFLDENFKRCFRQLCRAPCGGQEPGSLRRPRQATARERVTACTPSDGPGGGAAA
Mu-type opioid receptor (Cavia porcellus, UniProt P97266), sequence (P97266 whole entry): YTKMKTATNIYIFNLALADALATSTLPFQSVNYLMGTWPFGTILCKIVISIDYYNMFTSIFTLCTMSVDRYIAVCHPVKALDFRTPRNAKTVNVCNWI
T1 sequence (P33535 whole entry): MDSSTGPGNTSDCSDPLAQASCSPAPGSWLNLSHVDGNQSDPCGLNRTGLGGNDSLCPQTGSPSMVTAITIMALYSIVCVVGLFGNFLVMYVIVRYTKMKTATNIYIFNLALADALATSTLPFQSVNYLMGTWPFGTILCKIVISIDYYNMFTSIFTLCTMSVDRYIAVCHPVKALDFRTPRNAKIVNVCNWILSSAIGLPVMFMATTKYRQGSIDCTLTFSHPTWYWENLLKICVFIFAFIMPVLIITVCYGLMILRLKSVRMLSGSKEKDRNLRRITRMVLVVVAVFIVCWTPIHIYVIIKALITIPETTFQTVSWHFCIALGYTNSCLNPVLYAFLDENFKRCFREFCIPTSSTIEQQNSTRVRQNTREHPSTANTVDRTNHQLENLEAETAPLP
Kappa-type opioid receptor, sequence (P41144 whole entry): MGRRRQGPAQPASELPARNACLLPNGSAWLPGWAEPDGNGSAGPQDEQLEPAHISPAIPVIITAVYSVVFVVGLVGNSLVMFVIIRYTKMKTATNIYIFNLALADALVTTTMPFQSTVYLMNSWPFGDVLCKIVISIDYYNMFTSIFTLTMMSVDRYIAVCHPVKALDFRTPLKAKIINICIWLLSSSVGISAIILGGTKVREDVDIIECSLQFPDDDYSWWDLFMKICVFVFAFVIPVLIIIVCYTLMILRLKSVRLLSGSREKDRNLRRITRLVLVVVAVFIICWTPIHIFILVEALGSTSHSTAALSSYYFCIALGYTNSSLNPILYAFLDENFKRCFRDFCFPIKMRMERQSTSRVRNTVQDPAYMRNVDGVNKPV
Delta-type opioid receptor (Mus musculus, UniProt P32300), sequence (P32300 whole entry): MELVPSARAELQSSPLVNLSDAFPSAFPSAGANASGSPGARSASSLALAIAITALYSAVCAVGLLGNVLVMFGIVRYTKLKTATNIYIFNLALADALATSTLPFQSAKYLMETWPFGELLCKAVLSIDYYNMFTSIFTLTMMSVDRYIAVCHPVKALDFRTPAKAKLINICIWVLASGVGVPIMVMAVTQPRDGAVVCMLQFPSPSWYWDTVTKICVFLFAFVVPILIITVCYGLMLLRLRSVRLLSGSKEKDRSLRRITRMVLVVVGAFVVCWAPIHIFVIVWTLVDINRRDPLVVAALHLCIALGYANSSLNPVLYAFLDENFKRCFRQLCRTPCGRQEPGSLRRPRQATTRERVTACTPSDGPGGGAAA
Mu-type opioid receptor (Cavia porcellus), sequence (P97266 whole entry): as the sequence (P97266 whole entry) above
Delta-type opioid receptor (Mus musculus), sequence (P32300 whole entry): as the sequence (P32300 whole entry) above

The pIC50 is the IC50 on a negative log10 scale, so that one unit is a factor of ten. Low values mean a high IC50, high ones a low IC50. Take `COc1cccc2c3c([nH]c12)CC1CC3(c2cccc(O)c2)CCN1C` (single isomer, unassigned; (-)) [listing 1 of 2 here]: the negative-log IC50 (pIC50) in assay [1] was 6.78; in assay [2] it was 8.36; at Mu-type opioid receptor [3], 7.53; in [4], 5.75; at Mu-type opioid receptor [5], 5.54.

Regarding `COc1ccc2[nH]c3c(c2c1)C1(c2cccc(O)c2)CCN(C)C(C3)C1` (racemic) [listing 1 of 2 here], the negative-log IC50 (pIC50) was 5.36 in [1]; 7.05 in assay [2]; 7.62 at Mu-type opioid receptor [3]; below 6.00 in [4]; 5.17 at Mu-type opioid receptor [5].

Turning to `C=CCN1C[C@H](C)N([C@H](c2ccc(C(=O)N(CC)CC)cc2)c2cccc(OC)c2)C[C@H]1C` [SNC-80], the pIC50 is 5.61 on Mu-type opioid receptor [3], below 6.00 in assay [4] and 5.26 at Mu-type opioid receptor [5].

With `CN1CCC2(c3cccc(O)c3)CC(=O)CC1C2` (racemic), the Ratio in assay [6] was 2.81.

Broadly, the inhibition is the share of the control response that was lost under treatment. Read a high inhibition as a strong effect. In assay [7], `COc1ccc2[nH]c3c(c2c1)C1(c2cccc(O)c2)CCN(C)C(C3)C1` (stereo in doubt; (-)-11) [listing 1 of 2 here] had an inhibition of 0%. The Ratio in assay [6] was determined as 17.4.

As for `COc1ccc2c3c([nH]c2c1)C[C@@H]1C[C@@]3(c2cccc(O)c2)CCN1C`, the negative-log IC50 (pIC50) in [1] was 7.31; in assay [2], 8.43; on Mu-type opioid receptor [3] it was 7.18; in assay [4], 5.93. In addition, the inhibition in assay [8] turned out to be 38%. Moreover, the Ratio in assay [6] was 314; in [9], above 612.

Regarding `COc1ccc2[nH]c3c(c2c1)C1(c2cccc(O)c2)CCN(C)C(C3)C1` (racemic) [listing 2 of 2 here], the Ratio in assay [6] came to 11.1; in assay [9], 1.5.

Turning to `COc1cccc2c3c([nH]c12)CC1CC3(c2cccc(O)c2)CCN1C` (single isomer, unassigned; (-)) [listing 2 of 2 here], the Ratio in assay [6] came to 402; in assay [9] it was 17.5.

In the case of `CC(C)C[C@@H](NC(=O)[C@H](Cc1ccccc1)NC(=O)CNC(=O)[C@@H](C)NC(=O)[C@@H](N)Cc1ccc(O)cc1)C(=O)O` [DADLE], the negative logarithm of the IC50 (pIC50) in assay [4] is 5.36.

As to `CN1CC[C@]2(c3cccc(O)c3)C[C@H]1Cc1[nH]c3ccccc3c12`, the negative logarithm of the IC50 (pIC50) was 6.41 in assay [1], 8.25 in [2], 7.85 on Mu-type opioid receptor [10] and 5.63 on Mu-type opioid receptor [5]. The Ratio in assay [9] amounted to 6.

On to `COc1ccc2[nH]c3c(c2c1)C1(c2cccc(O)c2)CCN(C)C(C3)C1` (stereo in doubt; (-)-11) [listing 2 of 2 here], for which the negative logarithm of the IC50 (pIC50) in assay [2] is 6.84; on Mu-type opioid receptor [3], 6.32; in assay [4], below 5.60; at Mu-type opioid receptor [5], 4.59.

In the case of `COc1cccc2c3c([nH]c12)CC1CC3(c2cccc(O)c2)CCN1C` (racemic) [listing 1 of 2 here], the pIC50 in [1] was 6.57; in assay [2] it was 8.06; on Mu-type opioid receptor [3] it was 7.54; in [4] it was 5.40; at Mu-type opioid receptor [5], 5.71.

`CN1CCC2(c3ccccc3)CC1Cc1[nH]c3ccccc3c12` (racemic): the pIC50 in assay [2] was 5.71; in assay [4], below 5.00. Also, the Ratio in [6] worked out at 5.08.

Consider `CN1CCC2(c3cccc(O)c3)CC(=O)CC1C2` (stereo not given), for which the Ratio in assay [6] amounted to 4.46.

Take `COc1cccc2c3c([nH]c12)CC1CC3(c2cccc(O)c2)CCN1C` (racemic) [listing 2 of 2 here]: the Ratio in assay [6] was 455; in assay [9], 7.2.

With `COc1ccc2c3c([nH]c2c1)CC1CC3(c2cccc(O)c2)CCN1C` (racemic), the pIC50 in assay [1] was 6.93; in assay [2], 8.20; on Mu-type opioid receptor [3] it was 7.32; in assay [4] it was below 6.00; at Mu-type opioid receptor [5], 6.06. The figures for the Ratio in assay [6] and in assay [9] were above 159 and 7.3, respectively.
